Laboratory results published in ChEMBL document CHEMBL1142201, “Tolerance to the glycopeptides vancomycin and teicoplanin in coagulase-negative staphylococci” (2007).

How the values were obtained:
Format in all cases: functional
[1] = system: Staphylococcus lugdunensis; experiment: Reduction of teicoplanin-tolerant Staphylococcus lugdunensis 111A91 isolate assessed as bacterial counts at 10 times MIC after 6 hrs by time-kill curve method
Summary of the method: (§1)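 CLSI time-kill in 50 ml Mueller-Hinton broth, mean starting inoculum 5.6 log10 CFU/ml. Vancomycin or teicoplanin at 5×, 10× or 20× the agar-dilution MIC. Viable counts taken before and 6 and 24 h after antibiotic addition; samples diluted 10-fold and plated in duplicate on prewarmed blood agar. Change reported as mean log CFU/ml.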

[2] = system: Staphylococcus lugdunensis; experiment: Ratio of MBC to MIC against teicoplanin-tolerant Staphylococcus lugdunensis 111A91 isolate
Summary of the method: (§2)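 MBC/MIC by CLSI broth method, starting inoculum between 10^5 and 10^6 CFU/ml in Mueller-Hinton broth. Vancomycin and teicoplanin tested; S. aureus ATCC 25923 quality control included in each assay. Three separate assays, each ratio reported individually.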

[3] = system: Staphylococcus lugdunensis; experiment: Reduction of teicoplanin-tolerant Staphylococcus lugdunensis 111A91 isolate assessed as bacterial counts at 10 times MIC after 24 hrs by time-kill curve method; summary of the method: as §1
[4] = system: Staphylococcus lugdunensis; experiment: Reduction of teicoplanin-tolerant Staphylococcus lugdunensis 111A91 isolate assessed as bacterial counts at 5 times MIC after 24 hrs by time-kill curve method; summary of the method: as §1
Staphylococcus [5] = experiment: Antibacterial activity against coagulase-negative Staphylococcus assessed as bacterial counts at 10 times MIC after 6 hrs
Summary of the method: (§3)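 CLSI time-kill in 50 ml Mueller-Hinton broth. Mean starting inoculum 5.6 log10 CFU/ml; vancomycin or teicoplanin at 10× MIC, with MIC from CLSI agar dilution. Counts taken just before and 6 and 24 h after antibiotic addition: samples diluted 10-fold to avoid carryover and plated in duplicate on prewarmed blood agar. Result given as Δlog CFU/ml; each strain run in duplicate.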

[6] = system: Staphylococcus lugdunensis; experiment: Antibacterial activity against coagulase-negative Staphylococcus lugdunensis ATCC 49576 assessed as bacterial counts at 10 times MIC after 24 hrs; summary of the method: as §3
[7] = system: Staphylococcus lugdunensis; experiment: Reduction of vancomycin-tolerant Staphylococcus lugdunensis 111A53 isolate assessed as bacterial counts at 10 times MIC after 24 hrs by time-kill curve method; summary of the method: as §1
Staphylococcus [8] = experiment: Antibacterial activity against coagulase-negative Staphylococcus assessed as bacterial counts at 10 times MIC after 24 hrs; summary of the method: as §3
[9] = system: Staphylococcus lugdunensis; experiment: Antibacterial activity against coagulase-negative Staphylococcus lugdunensis 111A91 isolate assessed as bacterial counts at 10 times MIC after 24 hrs; summary of the method: as §3
[10] = system: Staphylococcus lugdunensis; experiment: Antibacterial activity against coagulase-negative Staphylococcus lugdunensis isolate assessed as bacterial counts at 10 times MIC after 6 hrs; summary of the method: as §3
[11] = system: Staphylococcus lugdunensis; experiment: Antibacterial activity against coagulase-negative Staphylococcus lugdunensis 111A53 isolate assessed as bacterial counts at 10 times MIC after 24 hrs; summary of the method: as §3
[12] = system: Staphylococcus lugdunensis; experiment: Antibacterial activity against coagulase-negative Staphylococcus lugdunensis ATCC 49576 assessed as bacterial counts at 10 times MIC after 6 hrs; summary of the method: as §3
[13] = system: Staphylococcus lugdunensis; experiment: Reduction of vancomycin-tolerant Staphylococcus lugdunensis 111A53 isolate assessed as bacterial counts at 5 times MIC after 6 hrs by time-kill curve method; summary of the method: as §1
[14] = system: Staphylococcus lugdunensis; experiment: Antibacterial activity against coagulase-negative Staphylococcus lugdunensis isolate assessed as bacterial counts at 10 times MIC after 24 hrs; summary of the method: as §3
[15] = system: Staphylococcus lugdunensis; experiment: Reduction of vancomycin-tolerant Staphylococcus lugdunensis 111A53 isolate assessed as bacterial counts at 10 times MIC after 6 hrs by time-kill curve method; summary of the method: as §1
[16] = system: Staphylococcus lugdunensis; experiment: Reduction of teicoplanin-tolerant Staphylococcus lugdunensis 111A91 isolate assessed as bacterial counts at 5 times MIC after 6 hrs by time-kill curve method; summary of the method: as §1
[17] = system: Staphylococcus lugdunensis; experiment: Antibacterial activity against coagulase-negative Staphylococcus lugdunensis 111A91 isolate assessed as bacterial counts at 10 times MIC after 6 hrs; summary of the method: as §3
[18] = system: Staphylococcus lugdunensis; experiment: Antibacterial activity against coagulase-negative Staphylococcus lugdunensis 111A229 isolate assessed as bacterial counts at 10 times MIC after 24 hrs; summary of the method: as §3
[19] = system: Staphylococcus lugdunensis; experiment: Reduction of teicoplanin-tolerant Staphylococcus lugdunensis 111A91 isolate assessed as bacterial counts at 20 times MIC after 6 hrs by time-kill curve method; summary of the method: as §1
[20] = system: Staphylococcus lugdunensis; experiment: Antibacterial activity against coagulase-negative Staphylococcus lugdunensis ATCC 43809 assessed as bacterial counts at 10 times MIC after 24 hrs; summary of the method: as §3
[21] = system: Staphylococcus lugdunensis; experiment: Antibacterial activity against coagulase-negative Staphylococcus lugdunensis 111A229 isolate assessed as bacterial counts at 10 times MIC after 6 hrs; summary of the method: as §3
[22] = system: Staphylococcus lugdunensis; experiment: Reduction of vancomycin-tolerant Staphylococcus lugdunensis 111A53 isolate assessed as bacterial counts at 5 times MIC after 24 hrs by time-kill curve method; summary of the method: as §1
[23] = system: Staphylococcus lugdunensis; experiment: Antibacterial activity against coagulase-negative Staphylococcus lugdunensis ATCC 43809 assessed as bacterial counts at 10 times MIC after 6 hrs; summary of the method: as §3
[24] = system: Staphylococcus lugdunensis; experiment: Antibacterial activity against coagulase-negative Staphylococcus lugdunensis 111A53 isolate assessed as bacterial counts at 10 times MIC after 6 hrs; summary of the method: as §3
[25] = system: Staphylococcus lugdunensis; experiment: Reduction of vancomycin-tolerant Staphylococcus lugdunensis 111A53 isolate assessed as bacterial counts at 20 times MIC after 24 hrs by time-kill curve method; summary of the method: as §1
[26] = system: Staphylococcus lugdunensis; experiment: Antibacterial activity against coagulase-negative Staphylococcus lugdunensis 111A223 isolate assessed as bacterial counts at 10 times MIC after 6 hrs; summary of the method: as §3
[27] = system: Staphylococcus lugdunensis; experiment: Reduction of teicoplanin-tolerant Staphylococcus lugdunensis 111A91 isolate assessed as bacterial counts at 20 times MIC after 24 hrs by time-kill curve method; summary of the method: as §1
[28] = system: Staphylococcus lugdunensis; experiment: Antibacterial activity against coagulase-negative Staphylococcus lugdunensis 111A223 isolate assessed as bacterial counts at 10 times MIC after 24 hrs; summary of the method: as §3
[29] = system: Staphylococcus lugdunensis; experiment: Ratio of MBC to MIC against vancomycin-tolerant Staphylococcus lugdunensis 111A53 isolate; summary of the method: as §2
[30] = system: Staphylococcus lugdunensis; experiment: Reduction of vancomycin-tolerant Staphylococcus lugdunensis 111A53 isolate assessed as bacterial counts at 20 times MIC after 6 hrs by time-kill curve method; summary of the method: as §1

CN[C@H](CC(C)C)C(=O)N[C@H]1C(=O)N[C@@H](CC(N)=O)C(=O)N[C@H]2C(=O)N[C@H]3C(=O)N[C@H](C(=O)N[C@H](C(=O)O)c4cc(O)cc(O)c4-c4cc3ccc4O)[C@H](O)c3ccc(c(Cl)c3)Oc3cc2cc(c3O[C@@H]2O[C@H](CO)[C@@H](O)[C@H](O)[C@H]2O[C@H]2C[C@](C)(N)[C@H](O)[C@H](C)O2)Oc2ccc(cc2Cl)[C@H]1O [VANCOMYCIN]
log10CFU/ml [1]: -0.31
Ratio [2]: 64
log10CFU/ml [3]: -3.53
log10CFU/ml [4]: -3.9
deltalog10CFU/ml (Staphylococcus [5]): -2.98
deltalog10CFU/ml [6]: -3.91
log10CFU/ml [7]: -1.94
deltalog10CFU/ml (Staphylococcus [8]): -4.8
deltalog10CFU/ml [9]: -3.53
deltalog10CFU/ml [10]: -1.17
deltalog10CFU/ml [11]: -1.94
deltalog10CFU/ml [12]: -1.38
log10CFU/ml [13]: -0.05
deltalog10CFU/ml [14]: -4.1
log10CFU/ml [15]: -0.31
log10CFU/ml [16]: -1.16
deltalog10CFU/ml [17]: -0.31
deltalog10CFU/ml [18]: -2.42
log10CFU/ml [19]: -0.56
deltalog10CFU/ml [20]: -2.18
deltalog10CFU/ml [21]: -2.24
log10CFU/ml [22]: -1.72
deltalog10CFU/ml [23]: -0.21
deltalog10CFU/ml [24]: -0.31
log10CFU/ml [25]: -1.74
deltalog10CFU/ml [26]: -0.67
log10CFU/ml [27]: -2.83
deltalog10CFU/ml [28]: -1.65
Ratio [29]: 8
log10CFU/ml [30]: -0.07
